For assay [1], the target named is Sodium-dependent serotonin transporter (Homo sapiens, UniProt P31645). Briefly: Affinity was evaluated using [3H]citalopram (radioligand) on human serotonin transporter expressed in HEK cells. The format is cell-based, HEK293.
Assay [2] addresses T1, Sodium-dependent dopamine transporter (Homo sapiens, UniProt Q01959). The experiment in a line: Affinity was evaluated using [3H]WIN-35428 (radioligand) on Cloned human Dopamine transporter expressed in HEK cells. The assay is classed as cell-based, HEK293.
In assay [3] the target is T1, Sodium-dependent dopamine transporter. The experiment in a line: Affinity was evaluated using [3H]DA (radioligand) on Cloned human Dopamine transporter expressed in HEK cells. The format is cell-based, HEK293. The method in brief: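 HEK-293 cells stably expressing cloned hDAT, suspended intact; preincubated with inhibitor 15 min at room temperature in pH 7.4 Na phosphate/NaCl/KCl/MgSO4/glucose/CaCl2 buffer with 0.1 mM tropolone, then [3H]dopamine added for 8 min more; ended with ice-cold buffer. Compounds from DMSO stocks, 0.5% final DMSO, at least five concentrations.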

The target of assay [4] is Sodium-dependent dopamine transporter (Rattus norvegicus, UniProt P23977). Briefly: IC50 value was evaluated using [3H]WIN-35428 (radioligand) on Dopamine transporter in rat striatum. The assay is classed as tissue-based.
Sequence of Sodium-dependent dopamine transporter (Rattus norvegicus, UniProt P23977) (P23977 whole entry): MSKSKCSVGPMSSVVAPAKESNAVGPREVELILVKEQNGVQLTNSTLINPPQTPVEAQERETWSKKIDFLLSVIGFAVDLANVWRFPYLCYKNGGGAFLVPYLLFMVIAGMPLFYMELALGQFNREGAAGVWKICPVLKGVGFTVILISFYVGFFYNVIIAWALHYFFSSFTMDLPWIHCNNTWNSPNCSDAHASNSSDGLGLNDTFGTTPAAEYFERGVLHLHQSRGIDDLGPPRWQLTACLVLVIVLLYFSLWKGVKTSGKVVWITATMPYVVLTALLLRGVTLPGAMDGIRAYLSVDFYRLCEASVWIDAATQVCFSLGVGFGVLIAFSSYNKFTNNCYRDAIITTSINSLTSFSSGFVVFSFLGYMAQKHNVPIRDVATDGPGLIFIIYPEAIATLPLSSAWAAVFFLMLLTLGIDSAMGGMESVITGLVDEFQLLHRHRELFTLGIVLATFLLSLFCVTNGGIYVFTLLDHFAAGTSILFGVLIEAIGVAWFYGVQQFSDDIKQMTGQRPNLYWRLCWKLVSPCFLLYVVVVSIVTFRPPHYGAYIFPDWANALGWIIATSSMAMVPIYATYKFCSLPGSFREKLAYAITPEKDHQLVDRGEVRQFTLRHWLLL
The target of assay [5] is Sodium-dependent serotonin transporter (Rattus norvegicus, UniProt P31652). Briefly: IC50 value was evaluated using [3H]citalopram (radioligand) on serotonin transporter in rat striatum. The format is tissue-based.
Sequence of Sodium-dependent serotonin transporter (Rattus norvegicus, UniProt P31652) (P31652 whole entry): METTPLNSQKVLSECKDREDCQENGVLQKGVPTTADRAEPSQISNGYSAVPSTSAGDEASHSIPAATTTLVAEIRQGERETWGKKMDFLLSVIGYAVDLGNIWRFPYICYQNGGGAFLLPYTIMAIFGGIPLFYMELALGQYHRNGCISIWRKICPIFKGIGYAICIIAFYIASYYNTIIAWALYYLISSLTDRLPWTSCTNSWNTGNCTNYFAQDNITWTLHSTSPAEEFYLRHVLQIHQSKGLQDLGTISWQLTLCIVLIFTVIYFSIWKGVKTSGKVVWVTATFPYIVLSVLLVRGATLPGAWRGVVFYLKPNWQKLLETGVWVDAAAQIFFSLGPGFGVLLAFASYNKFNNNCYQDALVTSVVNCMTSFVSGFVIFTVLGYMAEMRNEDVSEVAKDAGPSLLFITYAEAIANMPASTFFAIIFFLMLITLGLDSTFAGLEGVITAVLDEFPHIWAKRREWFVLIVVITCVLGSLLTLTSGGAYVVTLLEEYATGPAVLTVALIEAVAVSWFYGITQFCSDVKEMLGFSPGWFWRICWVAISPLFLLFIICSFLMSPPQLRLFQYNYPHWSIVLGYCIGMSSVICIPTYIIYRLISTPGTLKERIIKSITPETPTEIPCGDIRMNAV

pIC50: −log10 of the molar value.

T1 sequence (Q01959 whole entry): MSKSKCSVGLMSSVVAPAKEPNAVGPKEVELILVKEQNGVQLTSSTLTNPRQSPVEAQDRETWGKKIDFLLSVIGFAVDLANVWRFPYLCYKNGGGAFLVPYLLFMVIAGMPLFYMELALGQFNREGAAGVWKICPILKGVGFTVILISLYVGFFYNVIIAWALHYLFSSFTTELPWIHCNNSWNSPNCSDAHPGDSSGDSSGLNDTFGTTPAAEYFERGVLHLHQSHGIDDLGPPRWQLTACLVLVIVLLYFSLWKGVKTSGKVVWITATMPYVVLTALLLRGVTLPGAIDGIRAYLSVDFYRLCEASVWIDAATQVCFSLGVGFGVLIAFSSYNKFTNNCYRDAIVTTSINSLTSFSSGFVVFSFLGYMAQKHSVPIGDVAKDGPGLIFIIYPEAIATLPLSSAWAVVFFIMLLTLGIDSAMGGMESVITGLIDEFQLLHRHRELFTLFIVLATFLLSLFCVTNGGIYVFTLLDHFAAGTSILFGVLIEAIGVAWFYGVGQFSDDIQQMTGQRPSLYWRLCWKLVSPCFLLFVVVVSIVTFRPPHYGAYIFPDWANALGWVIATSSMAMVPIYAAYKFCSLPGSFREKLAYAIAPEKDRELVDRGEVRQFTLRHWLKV
Sequence of Sodium-dependent serotonin transporter (Homo sapiens, UniProt P31645) (P31645 whole entry): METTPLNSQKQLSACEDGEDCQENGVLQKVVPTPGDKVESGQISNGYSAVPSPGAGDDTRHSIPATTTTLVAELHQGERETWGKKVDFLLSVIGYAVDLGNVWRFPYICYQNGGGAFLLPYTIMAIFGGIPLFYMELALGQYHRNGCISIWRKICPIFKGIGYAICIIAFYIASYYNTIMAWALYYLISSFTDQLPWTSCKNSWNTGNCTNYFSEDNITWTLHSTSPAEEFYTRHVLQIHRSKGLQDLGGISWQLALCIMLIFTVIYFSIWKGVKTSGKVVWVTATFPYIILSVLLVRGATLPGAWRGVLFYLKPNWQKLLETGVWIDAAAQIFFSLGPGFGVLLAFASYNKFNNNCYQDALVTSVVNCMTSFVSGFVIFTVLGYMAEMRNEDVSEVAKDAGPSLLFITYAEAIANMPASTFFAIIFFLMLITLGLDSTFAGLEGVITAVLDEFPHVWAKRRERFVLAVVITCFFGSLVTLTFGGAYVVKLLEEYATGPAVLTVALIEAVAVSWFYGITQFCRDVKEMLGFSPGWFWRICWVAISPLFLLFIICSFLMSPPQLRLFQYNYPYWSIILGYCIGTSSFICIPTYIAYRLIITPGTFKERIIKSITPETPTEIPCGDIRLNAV

As a reminder, the pIC50 is −log10 of the IC50, conventionally taken in molar units. High values mean a small IC50, low ones a large IC50. Consider `O=C(CC1CCN(Cc2ccc(F)cc2)CC1)NC(c1ccccc1)c1ccccc1`, for which the pIC50 in assay [1] was 4.31; in assay [2] it was 5.49.

For `Fc1ccc(CN2CCC(CCOC(c3ccccc3)c3ccccc3)CC2)cc1`, the pIC50 in assay [2] is 7.42.

In turn, `Fc1ccc(C(OCCC2CCN(Cc3ccccc3)CC2)c2ccc(F)cc2)cc1` showed a pIC50 in assay [2] of 7.46.

For the molecule `Fc1ccc(C(NCCC2CCN(Cc3ccccc3)CC2)c2ccc(F)cc2)cc1`, the pIC50 in assay [1] was 4.97; in assay [3], 7.24; in assay [2] it was 7.48.

Regarding `Fc1ccc(CN2CCC(CCNC(c3ccccc3)c3ccccc3)CC2)cc1`, the negative-log IC50 (pIC50) in assay [1] was 5.23; in assay [4], 8.03; in assay [3] it was 7.49; in assay [2], 7.52; in assay [5] it was 6.23.

Source of the values: ChEMBL document CHEMBL1131067, “Tolerance in the replacement of the benzhydrylic O atom in 4-[2-(diphenylmethoxy)ethyl]-1-benzylpiperidine derivatives by an N atom: development of new-generation potent and selective N-analogue molecules for the dopamine transporter” (J Med Chem, 1998).
